In data set [1] the target is L-lactate dehydrogenase B chain (Homo sapiens, UniProt P07195). The data set can be described thus: Non-competitive inhibition of human recombinant LDHB assessed as inhibition constant using varying concentration of pyruvate as substrate preincubated for 10 mins followed by substrate addition and measured every 60 sec for 10 mins in the presence of NADH by fluorescence assay.

In data set [2] the test system is Hepatocyte. Put plainly: Cytotoxicity against hyperoxaluric-primary hepatocyte isolated from Hoga1-knockdown PH3 C57BL/6 mouse assessed as cell death at 10 uM by MTS assay. Particulars: hepatocytes, Hoga1-knockdown PH3, 10 µM. The format is toxicity, cell-based. The method, boiled down:
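Primary hepatocytes from Agxt1-/- (PH1, 5 mM glycolate), Grhpr-/- (PH2, 10 mM glycolate) or Hoga1-/- (PH3, 10 mM hydroxyproline) mice, incubated with inhibitor at 10 μM; viability followed through the oxalate assay by MTS tetrazolium method.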
Background: Tetrazolium assays rely on reduction of a dye to a coloured formazan, in cell work by metabolically active cells.

The next data set has as its target T1, 2-Hydroxyacid oxidase 1 (Homo sapiens, UniProt Q9UJM8).
T1 sequence (Q9UJM8 whole entry): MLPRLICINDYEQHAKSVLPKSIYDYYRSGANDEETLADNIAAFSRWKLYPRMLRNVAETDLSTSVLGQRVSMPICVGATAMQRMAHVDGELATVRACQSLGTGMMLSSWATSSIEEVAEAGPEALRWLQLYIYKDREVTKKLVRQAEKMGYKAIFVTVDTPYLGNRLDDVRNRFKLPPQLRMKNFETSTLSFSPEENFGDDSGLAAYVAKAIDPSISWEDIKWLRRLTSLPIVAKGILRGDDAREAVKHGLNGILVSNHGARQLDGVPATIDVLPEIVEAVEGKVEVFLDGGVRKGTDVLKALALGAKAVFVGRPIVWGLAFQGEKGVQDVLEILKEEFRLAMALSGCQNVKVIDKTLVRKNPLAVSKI
Put plainly: Inhibition of N-terminal His-tagged human recombinant glycolate oxidase expressed in Escherichia coli BL21 (DE3) cells using glycolate as substrate preincubated for 10 mins followed by substrate addition and measured after 10 mins by Amplex red and horseradish peroxidase based fluorescence assay.

In data set [3] the target is T2, Prostaglandin G/H synthase 1 (Ovis aries, UniProt P05979).
T2 sequence (P05979 whole entry): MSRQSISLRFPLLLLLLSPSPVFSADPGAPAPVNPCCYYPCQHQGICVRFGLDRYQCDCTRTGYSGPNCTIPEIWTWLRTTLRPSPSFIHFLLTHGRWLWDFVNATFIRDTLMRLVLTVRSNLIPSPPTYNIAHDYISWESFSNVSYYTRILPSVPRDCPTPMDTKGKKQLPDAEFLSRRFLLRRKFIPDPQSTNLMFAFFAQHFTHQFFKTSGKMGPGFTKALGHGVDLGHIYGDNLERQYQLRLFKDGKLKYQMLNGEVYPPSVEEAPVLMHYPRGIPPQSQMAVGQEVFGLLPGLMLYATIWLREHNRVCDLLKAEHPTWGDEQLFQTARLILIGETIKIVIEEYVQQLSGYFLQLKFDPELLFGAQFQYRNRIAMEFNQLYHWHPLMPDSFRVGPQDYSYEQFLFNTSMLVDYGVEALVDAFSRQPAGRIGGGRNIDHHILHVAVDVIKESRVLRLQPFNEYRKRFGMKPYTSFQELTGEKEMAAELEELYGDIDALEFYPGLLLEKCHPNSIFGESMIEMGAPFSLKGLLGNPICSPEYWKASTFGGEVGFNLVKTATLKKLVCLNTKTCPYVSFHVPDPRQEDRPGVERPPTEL
The data set can be described thus: Inhibition of ovine COX-1 using arachidonic acid as substrate measured every 60 sec for 10 mins by fluorescence based assay.

The subject of data set [4] is Hepatocyte. Put plainly: Inhibition of GO/LDHA in hyperoxaluric-primary hepatocyte isolated from Agxt1 knockdown PH1 C57BL/6 mouse assessed as relative oxalate output at 10 uM measured at 48 hrs in the presence of glycolate relative to control. The class given is cell-based. The method, boiled down: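 Agxt1-/- mouse primary hepatocytes cultured with 5 mM glycolate, inhibitor at 10 μM; extracellular oxalate measured by colorimetric kit 24 and 48 h after inhibitor addition; relative oxalate = oxalate with inhibitor over oxalate without inhibitor; negative values mean below detection limit; mean of three/four replicates ± SD.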

L-lactate dehydrogenase B chain, sequence (P07195 whole entry): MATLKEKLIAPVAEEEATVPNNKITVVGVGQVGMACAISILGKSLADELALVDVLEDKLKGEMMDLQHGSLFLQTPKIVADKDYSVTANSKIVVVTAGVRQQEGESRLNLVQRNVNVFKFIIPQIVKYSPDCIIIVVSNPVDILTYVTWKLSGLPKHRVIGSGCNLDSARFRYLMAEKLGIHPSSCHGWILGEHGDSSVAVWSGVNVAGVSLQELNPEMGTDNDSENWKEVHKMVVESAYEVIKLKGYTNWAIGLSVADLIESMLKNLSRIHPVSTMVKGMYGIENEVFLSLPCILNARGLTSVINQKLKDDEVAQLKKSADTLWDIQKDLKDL

As for `N.N.O=C(O)c1cc(-c2ccc(CN(Cc3ccccc3)Cc3ccc(-c4ccc(O)c(C(=O)O)c4)o3)o2)ccc1O`, the Ki in data set [1] turned out to be 700 nM. In addition, the Activity entry in the data set on Hepatocyte [2] is on record as “Non-Toxic”. For the same molecule, the IC50 at 2-Hydroxyacid oxidase 1 turned out to be 1500 nM; in data set [3], 24000 nM. Also, the fold change (FC) with Hepatocyte [4] came out at 0.76.

The Ki is the dissociation constant of the complex between target and ligand, obtained from inhibition or displacement. As usually defined, the IC50 is the concentration needed to halve the response being measured.

(Values after ChEMBL document CHEMBL5120856, “New salicylic acid derivatives, double inhibitors of glycolate oxidase and lactate dehydrogenase, as effective agents decreasing oxalate production” (Eur J Med Chem, 2022).)
